Test results reported in ChEMBL document CHEMBL5357044, “Discovery of a dual-acting inhibitor of interleukin-1β and STATs for the treatment of inflammatory bowel disease” (RSC Med Chem, 2024).
Active and inactive are the calls of the source. No cut-off for these calls is given here.

Legend:
[1] = biological target: NACHT, LRR and PYD domains-containing protein 3 (Mus musculus) (UniProt Q8R4B8); test: Inhibition of NLRP3 inflammasome activation in mouse J774.A1 cells assessed as reduction in cleaved GSDMD production at 50 to 200 nM pretreated for 1 hr followed by nigericin treatment for 1 hr by Western blot analysis; format: cell-based; conditions: dose 50-200 nM, time 2.0 hrs
Method in brief: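 J774A.1 cells, LPS 1 μg mL−1 for 5 h, compound exposure, nigericin 10 μM 1 h. RIPA lysis with protease inhibitor and BCA quantitation, then SDS-PAGE/PVDF. Blocked 5% milk, primary antibodies overnight at 4 °C, HRP secondaries, ECL detection.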

[2] = tested on: Intestine; test: Anti-colitis activity against DSS-induced ulcerative colitis mouse model assessed as decrease in STAT-5 level in intestinal tissue at 0.2 to 0.6 mg/kg, ip treated every 72 hrs for 9 days by Western blot analysis; format: functional, organism-based; conditions: dose 0.2-0.6 mg/kg, time 9.0 day
Method in brief: (§1)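 DSS model (2.5% in drinking water days 1–7, water days 8–9). Dosing was i.p. at 0.2 and 0.6 mg kg−1 in 50% PEG300 on days 2, 5, 8. Intestinal tissue taken at sacrifice on day 9. Lysed in RIPA with protease inhibitor and BCA-quantified, then run on SDS-PAGE/PVDF and probed for STAT1, STAT3, STAT5 and caspase-1. ECL detection.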

[3] = tested on: Colon; test: Downregulation of IL-6 level in colon tissue of DSS-induced ulcerative colitis mouse model at 0.2 to 0.6 mg/kg, ip treated every 72 hrs for 9 days by ELISA; format: functional, organism-based; conditions: dose 0.2-0.6 mg/kg, time 9.0 day
Method in brief: (§2)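 Colitis induced with 2.5% DSS in drinking water on days 1–7, plain water days 8–9. Compound given i.p. at 0.2 and 0.6 mg kg−1 in 50% PEG300 on days 2, 5 and 8. Mice killed on day 9; colon tissue cytokines measured by ELISA. Mean ± s.e.m.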

[4] = tested on: Intestine; test: Anti-colitis activity against DSS-induced ulcerative colitis mouse model assessed as decrease in caspase-1 level in intestinal tissue at 0.2 to 0.6 mg/kg, ip treated every 72 hrs for 9 days by Western blot analysis; format: functional, organism-based; conditions: dose 0.2-0.6 mg/kg, time 9.0 day; method in brief: as §1
[5] = tested on: Mus musculus; test: Anti-colitis activity against DSS-induced ulcerative colitis mouse model assessed as increase in body weight at 0.2 to 0.6 mg/kg, ip treated every 72 hrs for 9 days; format: functional, organism-based; conditions: dose 0.2-0.6 mg/kg, time 9.0 day
Method in brief: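 Mice given 2.5% DSS water days 1–7, then water to day 9. Dosing: i.p. 0.2 or 0.6 mg kg−1 in 50% PEG300 on days 2, 5, 8. Body weight and fecal occult blood scored daily. Colon length measured after sacrifice on day 9. Mean ± s.e.m.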

[6] = tested on: J774.A1; test: Inhibition of intracellular ROS generation in mouse J774.A1 cells at 0.125 to 0.5 uM pretreated for 1 hr followed by nigericin treatment for 1 hr by DCFH-DA staining based fluorescence microscopy; format: functional, cell-based; conditions: dose 0.125-0.5 µM, time 2.0 hrs
Method in brief: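 J774A.1 cells processed through NLRP3 activation protocol (LPS 1 μg mL−1 5 h, compound, nigericin 10 μM 1 h). Loaded with DCFH-DA 20 μM at 37 °C for 30 min and washed twice with D-PBS. Fluorescence read at Ex/Em 492/520.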

[7] = tested on: Colon; test: Downregulation of TNF-alpha level in colon tissue of DSS-induced ulcerative colitis mouse model at 0.2 to 0.6 mg/kg, ip treated every 72 hrs for 9 days by ELISA; format: functional, organism-based; conditions: dose 0.2-0.6 mg/kg, time 9.0 day; method in brief: as §2
[8] = Toxicity in mouse assessed as inactive state of animal at 2 mg/kg/day, ip treated for 7 days; format: organism-based; conditions: in vivo, 168 h, time 7 day
Method in brief: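 Preliminary tolerability study: mice (n = 2) injected intraperitoneally at 2 mg kg−1 per day for 7 days. General state and activity observed.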

[9] = tested on: Colon; test: Anti-colitis activity against DSS-induced ulcerative colitis mouse model assessed as decrease in infiltration of inflammatory cells in colon tissue at 0.2 to 0.6 mg/kg, ip treated every 72 hrs for 9 days by H and E staining based analysis; format: functional, organism-based; conditions: dose 0.2-0.6 mg/kg, time 9.0 day
Method in brief: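 Colons were taken on day 9 from 2.5% DSS-fed mice (DSS days 1–7). Dosing was i.p. 0.2 or 0.6 mg kg−1 in 50% PEG300 on days 2, 5, 8. H&E-stained sections imaged at ×20 and scored for inflammatory infiltration, goblet cell depletion and crypt loss.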

[10] = tested on: Colon; test: Anti-colitis activity against DSS-induced ulcerative colitis mouse model assessed as decrease in IL-1beta level in colon tissue at 0.2 to 0.6 mg/kg, ip treated every 72 hrs for 9 days by ELISA; format: functional, organism-based; conditions: dose 0.2-0.6 mg/kg, time 9.0 day; method in brief: as §2
[11] = tested on: Intestine; test: Anti-colitis activity against DSS-induced ulcerative colitis mouse model assessed as decrease in STAT-3 level in intestinal tissue at 0.2 to 0.6 mg/kg, ip treated every 72 hrs for 9 days by Western blot analysis; format: functional, organism-based; conditions: dose 0.2-0.6 mg/kg, time 9.0 day; method in brief: as §1
[12] = tested on: Intestine; test: Anti-colitis activity against DSS-induced ulcerative colitis mouse model assessed as decrease in STAT-1 level in intestinal tissue at 0.2 to 0.6 mg/kg, ip treated every 72 hrs for 9 days by Western blot analysis; format: functional, organism-based; conditions: dose 0.2-0.6 mg/kg, time 9.0 day; method in brief: as §1
[13] = biological target: NLR family CARD domain-containing protein 4 (Mus musculus) (UniProt Q3UP24); test: Inhibition of NLRC4 inflammasome activation in mouse BMDM cells assessed as reduction in LPS-stimulated IL-1beta level at 50 to 200 nM pretreated for 1 hr followed by FLA-ST Ultrapure treatment for 4 hrs by ELISA; format: cell-based; conditions: dose 50-200 nM, time 5.0 hrs
Method in brief: (§3)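 BMDMs (RPMI 1640, 10% FBS, Glutamax, 20 ng mL−1 M-CSF) primed with 0.5 μg mL−1 LPS for 3 h, then compound for 1 h. Stimulated 4 h with FLA-ST Ultrapure 2.5 μg mL−1 (NLRC4) or poly(dA/dT) 0.25 μg mL−1 (AIM2). IL-1β measured by ELISA.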

[14] = biological target: T1, Interferon-inducible protein AIM2 (Mus musculus) (UniProt Q91VJ1); test: Inhibition of AIM2 inflammasome activation in mouse BMDM cells assessed as reduction in LPS-stimulated IL-1beta level at 50 to 200 nM pretreated for 1 hr followed by poly(dA/dT) treatment for 4 hrs by ELISA; format: cell-based; conditions: dose 50-200 nM, time 5.0 hrs; method in brief: as §3
T1 sequence (whole entry): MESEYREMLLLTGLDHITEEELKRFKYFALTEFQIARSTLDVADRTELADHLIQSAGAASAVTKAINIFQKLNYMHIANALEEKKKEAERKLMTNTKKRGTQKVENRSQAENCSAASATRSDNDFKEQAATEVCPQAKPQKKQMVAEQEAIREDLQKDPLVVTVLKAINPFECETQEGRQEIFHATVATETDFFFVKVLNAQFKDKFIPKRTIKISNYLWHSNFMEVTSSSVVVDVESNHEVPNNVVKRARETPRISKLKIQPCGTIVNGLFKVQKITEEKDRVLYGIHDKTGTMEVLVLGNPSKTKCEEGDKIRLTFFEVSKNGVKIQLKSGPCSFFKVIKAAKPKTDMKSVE

Sequence of NACHT, LRR and PYD domains-containing protein 3 (Mus musculus) (Q8R4B8 whole entry, the tested form may be a part): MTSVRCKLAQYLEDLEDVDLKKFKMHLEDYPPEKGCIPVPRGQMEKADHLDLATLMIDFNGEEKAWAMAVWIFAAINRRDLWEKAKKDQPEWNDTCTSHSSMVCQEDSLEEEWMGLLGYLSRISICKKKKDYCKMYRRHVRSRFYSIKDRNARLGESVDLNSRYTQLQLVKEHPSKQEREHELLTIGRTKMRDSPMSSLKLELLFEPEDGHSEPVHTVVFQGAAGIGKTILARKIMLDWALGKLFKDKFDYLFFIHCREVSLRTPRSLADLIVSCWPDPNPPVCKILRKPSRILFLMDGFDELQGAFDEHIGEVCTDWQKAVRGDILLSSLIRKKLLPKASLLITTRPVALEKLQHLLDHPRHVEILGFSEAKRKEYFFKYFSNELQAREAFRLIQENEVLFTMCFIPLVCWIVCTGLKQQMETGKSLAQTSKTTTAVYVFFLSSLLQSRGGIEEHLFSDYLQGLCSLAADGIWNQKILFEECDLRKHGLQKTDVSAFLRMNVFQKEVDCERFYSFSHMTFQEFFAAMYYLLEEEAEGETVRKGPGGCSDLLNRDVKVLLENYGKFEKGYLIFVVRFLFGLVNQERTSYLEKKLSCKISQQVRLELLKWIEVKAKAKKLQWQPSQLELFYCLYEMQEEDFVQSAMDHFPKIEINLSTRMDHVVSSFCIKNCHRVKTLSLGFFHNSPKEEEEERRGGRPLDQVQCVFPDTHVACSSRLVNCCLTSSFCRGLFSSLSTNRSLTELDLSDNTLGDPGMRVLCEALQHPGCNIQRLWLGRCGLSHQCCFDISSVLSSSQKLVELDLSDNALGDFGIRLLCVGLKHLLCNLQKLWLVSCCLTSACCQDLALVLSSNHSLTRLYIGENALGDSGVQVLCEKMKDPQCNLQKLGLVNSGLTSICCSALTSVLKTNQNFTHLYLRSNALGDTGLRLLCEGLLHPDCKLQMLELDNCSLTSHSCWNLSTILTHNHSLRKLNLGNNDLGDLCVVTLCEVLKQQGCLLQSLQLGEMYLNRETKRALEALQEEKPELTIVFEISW
Sequence of NLR family CARD domain-containing protein 4 (Mus musculus) (Q3UP24 whole entry, the tested form may be a part): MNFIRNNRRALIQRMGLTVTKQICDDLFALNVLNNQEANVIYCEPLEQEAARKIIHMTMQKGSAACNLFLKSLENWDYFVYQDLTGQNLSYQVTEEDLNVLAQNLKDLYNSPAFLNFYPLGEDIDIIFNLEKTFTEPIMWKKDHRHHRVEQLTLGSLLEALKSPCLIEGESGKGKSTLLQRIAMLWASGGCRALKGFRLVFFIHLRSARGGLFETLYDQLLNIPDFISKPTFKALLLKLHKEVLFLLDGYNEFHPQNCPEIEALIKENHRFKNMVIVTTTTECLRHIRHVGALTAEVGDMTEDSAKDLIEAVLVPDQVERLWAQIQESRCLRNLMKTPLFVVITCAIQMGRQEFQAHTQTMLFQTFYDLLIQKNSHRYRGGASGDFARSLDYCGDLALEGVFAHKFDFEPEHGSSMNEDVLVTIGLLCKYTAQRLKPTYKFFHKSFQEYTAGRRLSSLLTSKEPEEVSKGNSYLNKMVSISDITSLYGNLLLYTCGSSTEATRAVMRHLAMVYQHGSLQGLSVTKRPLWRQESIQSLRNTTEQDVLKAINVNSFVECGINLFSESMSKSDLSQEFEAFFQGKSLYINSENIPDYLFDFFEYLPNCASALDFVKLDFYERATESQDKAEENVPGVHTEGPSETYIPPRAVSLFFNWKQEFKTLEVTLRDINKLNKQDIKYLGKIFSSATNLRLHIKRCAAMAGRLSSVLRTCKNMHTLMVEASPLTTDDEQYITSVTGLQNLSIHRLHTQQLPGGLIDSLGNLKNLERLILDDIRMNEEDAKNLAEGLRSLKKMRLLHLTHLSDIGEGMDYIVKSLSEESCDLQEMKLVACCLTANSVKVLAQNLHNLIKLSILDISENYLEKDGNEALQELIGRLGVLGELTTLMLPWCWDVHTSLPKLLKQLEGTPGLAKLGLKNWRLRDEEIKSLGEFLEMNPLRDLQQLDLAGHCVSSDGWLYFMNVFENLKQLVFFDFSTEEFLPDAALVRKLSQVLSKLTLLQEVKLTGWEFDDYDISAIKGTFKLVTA

inhibition [1]: Active | inhibition [13]: inactive | inhibition [14]: Active
SMILES: Cc1cc(/C=C/C(=O)c2ccc(C(=O)N[C@@H](Cc3ccccc3)C(=O)N[C@@H](CC(C)C)B(O)O)cc2)cc(C)c1O
Activity [2]: Active | Activity [3]: inactive | Activity [4]: Active | Activity [5]: Active | inhibition [6]: inactive | Activity [7]: inactive | Activity [8]: Toxic | Activity [9]: Active | Activity [10]: Active | Activity [11]: inactive | Activity [12]: Active
